# Reference: ChEMBL document CHEMBL1139827, “Synthesis and pharmacological profile of serofendic acids A and B” (Bioorg Med Chem, 2007)
# Active and inactive are the calls of the source. The rule behind the calls is not given here.
# What was measured:
# [1] = Ratio of drug level in brain to plasma in Sprague-Dawley rat at 1 mg/kg, iv after 0.5 hr; format: ADME, organism-based; parameters: dose 1 mg/kg, route intravenous; conditions: read-out: BPR
# In short: (§1)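 SD rats (n = 3, fasted) given 1 mg/kg iv in 30% DMSO/5% glucose. Brain and blood taken at 0.5 and 2 h. Brain homogenized (20% saline). Brain homogenate or plasma (0.1 ml) treated with MeOH/HClO4 (500:1, 0.2 ml), centrifuged 12,000 rpm for 5 min, filtered. Brain-to-plasma concentration ratio calculated.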
# [2] = Half life in Sprague-Dawley rat at 5 mg/kg, po; format: ADME, organism-based; parameters: dose 5 mg/kg, route oral; conditions: in vivo
# In short: (§2)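 Fasted SD rats (n = 3) dosed orally at 5 mg/kg, 1 mg/ml in 0.5% methyl cellulose. Plasma sampled at 0.25, 0.5, 1, 2, 4, 6 and 8 h. Plasma (0.1 ml) deproteinized with MeOH/HClO4 (500:1, 0.2 ml), spun 12,000 rpm for 5 min, filtered. Bioavailability set against the 1 mg/kg iv dosing.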
# [3] = Total clearance in Sprague-Dawley rat at 1 mg/kg, iv; format: ADME, organism-based; parameters: dose 1 mg/kg, route intravenous; conditions: in vivo
# In short: (§3)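 Fasted SD rats (n = 3, 290–260 g) given 1 mg/kg iv, dosing solution 1 mg/ml in 30% DMSO/5% glucose. Blood sampled at 0.25, 0.5, 1, 2, 4, 6 and 8 h. Plasma (0.1 ml) mixed with MeOH/HClO4 (500:1, 0.2 ml), centrifuged 12,000 rpm for 5 min and filtered. Plasma PK parameters derived from these samples.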
# [4] = AUC in Sprague-Dawley rat at 1 mg/kg, iv; format: ADME, organism-based; parameters: dose 1 mg/kg, route intravenous; conditions: plasma; in short: as §3
# [5] = Cmax in Sprague-Dawley rat at 5 mg/kg, po; format: ADME, organism-based; parameters: dose 5 mg/kg, route oral; conditions: in vivo; in short: as §2
# [6] = AUC in Sprague-Dawley rat at 5 mg/kg, po; format: ADME, organism-based; parameters: dose 5 mg/kg, route oral; conditions: plasma; in short: as §2
# [7] = Volume of distribution at steady state in Sprague-Dawley rat at 1 mg/kg, iv; format: ADME, organism-based; parameters: dose 1 mg/kg, route intravenous; conditions: in vivo, read-out: Vdss; in short: as §3
# [8] = system: Cerebral cortex; assay: Protective effect against glutamate-induced neurotoxicity in fetal rat cerebral cortex after 24 hrs; format: functional, tissue-based
# In short: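 Wistar fetal rat cortical neurons (E17–19) grown on polyethyleneimine-coated coverslips, 10 µM cytosine arabinoside added from day 6, used at 11–15 DIV. Exposed to 500 µM Glu for 10 min; compound present 1 h before, during and 24 h after. Viability by trypan blue exclusion, >200 cells per coverslip, five coverslips, mean ± SEM.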
# [9] = Oral bioavailability in Sprague-Dawley rat at 5 mg/kg; format: ADME, organism-based; conditions: in vivo; in short: as §2
# [10] = Half life in Sprague-Dawley rat at 1 mg/kg, iv; format: ADME, organism-based; parameters: dose 1 mg/kg, route intravenous; conditions: in vivo; in short: as §3
# [11] = Tmax in Sprague-Dawley rat at 5 mg/kg, po; format: ADME, organism-based; parameters: dose 5 mg/kg, route oral; conditions: in vivo; in short: as §2
# [12] = system: Cerebral cortex; assay: Protective effect against glutamate-induced neurotoxicity in fetal rat cerebral cortex at 1 uM after 24 hrs; format: functional, tissue-based
# In short: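 Primary cortical neurons from fetal Wistar rats (17–19 days gestation), used after 11–15 days in vitro; cytosine arabinoside 10 µM added at day 6. Compound present 1 h before, during and 24 h after 10 min exposure to 500 µM Glu. Viability by trypan blue exclusion (>200 cells/coverslip, five coverslips), % unstained cells; means ± SEM.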
# [13] = Ratio of drug level in brain to plasma in Sprague-Dawley rat at 1 mg/kg, iv after 2 hrs; format: ADME, organism-based; parameters: dose 1 mg/kg, route intravenous; conditions: read-out: BPR; in short: as §1
Structure (SMILES),Kp at 0.5 h [1],half-life [2] [min],clearance [3] [mL/min/kg],AUC [4] [ng·h/mL],Cmax [5] [ng/mL],AUC [6] [ng·h/mL],Vd [7] [L/kg],Activity [8],bioavailability [9] [%],half-life [10] [min],Tmax [11] [min],Activity [12],Kp at 2 h [13]
C[S@@+]([O-])C[C@H]1[C@H]2CC[C@@]3(CC[C@H]4[C@@](C)(CCC[C@]4(C)C(=O)O)[C@@H]3C2)[C@@H]1O [SEROFENDIC ACID B],0.021,234,6,2780,2050,5640,0.33,Active,41,39,19.8,,
C[C@]12N[C@H](Cc3ccccc31)c1ccccc12,,,,,,,,,,,,Active,
COC(=O)[C@@]1(C)CCC[C@@]2(C)[C@@H]3C[C@@H]4CC[C@@]3(CC[C@@H]21)[C@H](O)[C@H]4C[S+](C)[O-] (stereo partly drawn) [SEROFENDIC ACID METHYLESTER],2.2,,14.7,1440,,,0.57,,,33,,,2.21
C[S@+]([O-])C[C@H]1[C@H]2CC[C@@]3(CC[C@H]4[C@@](C)(CCC[C@]4(C)C(=O)O)[C@@H]3C2)[C@@H]1O [SEROFENDIC ACID A],,,8.67,1950,,,0.33,Active,,28.8,,,
